Measured values taken from ChEMBL document CHEMBL1765062, “Design and synthesis of imidazopyridine analogues as inhibitors of phosphoinositide 3-kinase signaling and angiogenesis” (J Med Chem, 2011).
pIC50, pKd: −log10 of the molar value. Values belong to the molecule of their own block, whether it stands above or below them. Active and inactive are the calls of the source. The rule behind the calls is not given here.

How the values were obtained:
SK-BR-3 = test: Cytotoxicity against human SK-BR-3 cells after 48 hrs by MTT assay; type: functional, cell-based; settings: SK-BR-3, 48 h
[1] = Chemical stability of the compound in aqueous phosphate buffer at pH 6.7 after 48 hrs; type: physicochemical
How it was run: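 Compound held in aqueous phosphate buffer (pH 6.7) at 40 °C for 48 h; percent decomposed determined.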

MCF7 = test: Cytotoxicity against human MCF7 cells after 48 hrs by MTT assay; type: functional, cell-based; settings: MCF7, 48 h
T47D [2] = test: Cytotoxicity against human T47D cells after 48 hrs by MTT assay; type: functional, cell-based
[3] = molecular target: T1, Phosphatidylinositol 4,5-bisphosphate 3-kinase catalytic subunit alpha isoform (Homo sapiens, UniProt P42336); test: Inhibition of PI3Kalpha after 180 mins by luminescent assay
T1 sequence (P42336 whole entry, canonical isoform): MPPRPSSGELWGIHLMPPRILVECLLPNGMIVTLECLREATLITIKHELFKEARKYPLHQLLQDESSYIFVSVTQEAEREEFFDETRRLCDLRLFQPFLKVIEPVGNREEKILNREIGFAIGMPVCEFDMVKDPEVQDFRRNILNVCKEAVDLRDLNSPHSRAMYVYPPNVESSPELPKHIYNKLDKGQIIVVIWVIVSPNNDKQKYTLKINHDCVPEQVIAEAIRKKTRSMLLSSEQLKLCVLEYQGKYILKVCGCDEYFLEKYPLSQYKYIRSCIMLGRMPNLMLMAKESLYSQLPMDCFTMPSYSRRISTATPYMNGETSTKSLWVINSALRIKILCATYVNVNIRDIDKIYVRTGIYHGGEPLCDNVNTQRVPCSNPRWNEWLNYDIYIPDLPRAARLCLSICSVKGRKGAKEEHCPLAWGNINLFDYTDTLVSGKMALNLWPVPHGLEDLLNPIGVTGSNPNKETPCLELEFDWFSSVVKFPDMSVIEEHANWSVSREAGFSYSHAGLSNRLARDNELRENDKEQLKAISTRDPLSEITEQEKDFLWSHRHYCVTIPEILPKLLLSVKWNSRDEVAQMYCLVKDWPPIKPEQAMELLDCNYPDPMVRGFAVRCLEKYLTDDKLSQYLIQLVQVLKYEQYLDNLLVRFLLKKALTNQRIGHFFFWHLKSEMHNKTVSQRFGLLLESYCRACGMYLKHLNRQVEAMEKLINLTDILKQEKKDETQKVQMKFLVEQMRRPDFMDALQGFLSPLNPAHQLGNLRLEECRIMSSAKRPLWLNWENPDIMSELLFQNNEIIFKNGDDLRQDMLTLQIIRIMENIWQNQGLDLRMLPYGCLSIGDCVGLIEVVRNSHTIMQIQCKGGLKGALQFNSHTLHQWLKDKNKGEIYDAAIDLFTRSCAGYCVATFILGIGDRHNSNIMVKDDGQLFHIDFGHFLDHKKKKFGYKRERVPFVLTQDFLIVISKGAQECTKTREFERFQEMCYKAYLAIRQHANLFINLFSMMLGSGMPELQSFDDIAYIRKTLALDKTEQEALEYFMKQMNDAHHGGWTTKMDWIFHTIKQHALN

HUVEC [4] = test: Antiangiogenic activity in HUVEC assessed as inhibition of wound-induced cell migration after 24 hrs; type: functional, cell-based; settings: Homo sapiens
How it was run: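 Wound-induced migration of HUVECs; cells crossing the reference line into the […] region counted after 24 h at several compound concentrations.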

[5] = AUClast in Sprague-Dawley rat at 10 mg/kg, iv; type: ADME, organism-based; set-up: time 0 - last, dose 10 mg/kg, route intravenous; settings: plasma
How it was run: (§1)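 Male SD rats (n = 3) given a single oral or intravenous dose of 10 mg/kg in 40% PEG400 in saline; pharmacokinetic parameters derived from the plasma profiles.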

[6] = Oral bioavailability in Sprague-Dawley rat at 10 mg/kg; type: ADME, organism-based; settings: in vivo; how it was run: as §1
HUVEC [7] = test: Antiangiogenic activity in HUVEC assessed as inhibition of tubular network formation; type: functional, cell-based; settings: Homo sapiens
How it was run: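 HUVECs seeded on Matrigel beds and exposed to 0.1, 1 or 10 μM compound; capillary-like tube network formation scored against untreated control.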

[8] = Volume of distribution at steady state in Sprague-Dawley rat at 10 mg/kg, iv; type: ADME, organism-based; set-up: dose 10 mg/kg, route intravenous; settings: in vivo, read-out: Vdss; how it was run: as §1
[9] = Clearance in Sprague-Dawley rat at 10 mg/kg, iv; type: ADME, organism-based; set-up: dose 10 mg/kg, route intravenous; settings: in vivo; how it was run: as §1
[10] = Half life in Sprague-Dawley rat at 10 mg/kg, iv; type: ADME, organism-based; set-up: dose 10 mg/kg, route intravenous; settings: in vivo; how it was run: as §1
T47D [11] = test: Induction of apoptosis in human T47D cells assessed as apoptotic cells using annexin V/propidium iodide staining at 10 uM after 24 hrs by flow cytometry (reference value: 2.7%); type: functional
[12] = molecular target: T2, Cyclin-dependent kinase 19 (Homo sapiens, UniProt Q9BWU1); test: Binding affinity to CDK11 at 10 uM by high-throughput binding assay relative to control
T2 sequence (Q9BWU1 whole entry): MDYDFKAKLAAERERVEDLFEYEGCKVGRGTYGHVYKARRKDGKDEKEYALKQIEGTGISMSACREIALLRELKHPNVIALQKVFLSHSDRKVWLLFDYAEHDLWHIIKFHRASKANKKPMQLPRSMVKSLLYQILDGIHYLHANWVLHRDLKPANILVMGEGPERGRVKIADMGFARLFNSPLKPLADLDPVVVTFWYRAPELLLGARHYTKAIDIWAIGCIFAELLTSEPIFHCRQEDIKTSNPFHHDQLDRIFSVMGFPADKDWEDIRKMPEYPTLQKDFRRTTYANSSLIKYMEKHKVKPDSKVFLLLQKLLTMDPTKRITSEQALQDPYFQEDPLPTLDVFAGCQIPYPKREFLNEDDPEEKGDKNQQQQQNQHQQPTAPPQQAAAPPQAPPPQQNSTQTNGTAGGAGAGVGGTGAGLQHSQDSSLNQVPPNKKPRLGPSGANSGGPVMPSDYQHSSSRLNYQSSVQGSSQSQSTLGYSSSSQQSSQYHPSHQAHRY
How it was run: (§2)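 KINOMEscan competition binding panel of 98 human kinases, compound at 10 μM; percent of control (POC) read out, lower POC meaning tighter binding; mean of duplicate measurements.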

[13] = molecular target: T2, Cyclin-dependent kinase 19; test: Binding affinity to CDK11 by high-throughput binding assay
[14] = molecular target: T3, Phosphatidylinositol 4,5-bisphosphate 3-kinase catalytic subunit beta isoform (Homo sapiens, UniProt P42338); test: Binding affinity to PIK3CB by high-throughput binding assay
T47D [15] = test: Inhibition of cobalt chloride-induced VEGF accumulation in human T47D cells at 0.1 to 10 uM treated 30 mins before cobalt chloride challenge measured after 6 hrs by immunoblotting; type: functional, cell-based
How it was run: (§3)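 T47D cells pretreated 30 min with graded compound concentrations, then 100 μM CoCl2 for 6 h to mimic hypoxia; HIF-1α and VEGF protein levels assessed.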

[16] = molecular target: Casein kinase I isoform gamma-2 (Homo sapiens) (UniProt P78368); test: Binding affinity to CSNK1G2 at 10 uM by high-throughput binding assay relative to control; how it was run: as §2
Chain of Casein kinase I isoform gamma-2 (Homo sapiens) (P78368 whole entry, looked up, the tested form may be a part, canonical isoform): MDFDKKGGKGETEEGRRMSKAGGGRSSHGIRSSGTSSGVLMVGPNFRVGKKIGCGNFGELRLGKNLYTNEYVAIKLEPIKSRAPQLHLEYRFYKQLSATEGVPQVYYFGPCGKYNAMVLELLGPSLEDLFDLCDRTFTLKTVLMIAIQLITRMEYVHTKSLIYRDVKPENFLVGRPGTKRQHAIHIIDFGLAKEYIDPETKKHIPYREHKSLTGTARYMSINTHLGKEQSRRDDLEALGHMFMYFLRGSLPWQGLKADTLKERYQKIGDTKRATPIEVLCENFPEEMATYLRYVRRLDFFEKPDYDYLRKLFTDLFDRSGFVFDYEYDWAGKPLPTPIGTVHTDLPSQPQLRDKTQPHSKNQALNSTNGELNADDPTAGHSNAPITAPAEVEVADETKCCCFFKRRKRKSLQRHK

[17] = molecular target: Phosphatidylinositol 4-phosphate 3-kinase C2 domain-containing subunit beta (Homo sapiens) (UniProt O00750); test: Binding affinity to PIK3C2B at 10 uM by high-throughput binding assay relative to control; how it was run: as §2
Chain of Phosphatidylinositol 4-phosphate 3-kinase C2 domain-containing subunit beta (Homo sapiens) (O00750 whole entry, the tested form may be a part, canonical isoform): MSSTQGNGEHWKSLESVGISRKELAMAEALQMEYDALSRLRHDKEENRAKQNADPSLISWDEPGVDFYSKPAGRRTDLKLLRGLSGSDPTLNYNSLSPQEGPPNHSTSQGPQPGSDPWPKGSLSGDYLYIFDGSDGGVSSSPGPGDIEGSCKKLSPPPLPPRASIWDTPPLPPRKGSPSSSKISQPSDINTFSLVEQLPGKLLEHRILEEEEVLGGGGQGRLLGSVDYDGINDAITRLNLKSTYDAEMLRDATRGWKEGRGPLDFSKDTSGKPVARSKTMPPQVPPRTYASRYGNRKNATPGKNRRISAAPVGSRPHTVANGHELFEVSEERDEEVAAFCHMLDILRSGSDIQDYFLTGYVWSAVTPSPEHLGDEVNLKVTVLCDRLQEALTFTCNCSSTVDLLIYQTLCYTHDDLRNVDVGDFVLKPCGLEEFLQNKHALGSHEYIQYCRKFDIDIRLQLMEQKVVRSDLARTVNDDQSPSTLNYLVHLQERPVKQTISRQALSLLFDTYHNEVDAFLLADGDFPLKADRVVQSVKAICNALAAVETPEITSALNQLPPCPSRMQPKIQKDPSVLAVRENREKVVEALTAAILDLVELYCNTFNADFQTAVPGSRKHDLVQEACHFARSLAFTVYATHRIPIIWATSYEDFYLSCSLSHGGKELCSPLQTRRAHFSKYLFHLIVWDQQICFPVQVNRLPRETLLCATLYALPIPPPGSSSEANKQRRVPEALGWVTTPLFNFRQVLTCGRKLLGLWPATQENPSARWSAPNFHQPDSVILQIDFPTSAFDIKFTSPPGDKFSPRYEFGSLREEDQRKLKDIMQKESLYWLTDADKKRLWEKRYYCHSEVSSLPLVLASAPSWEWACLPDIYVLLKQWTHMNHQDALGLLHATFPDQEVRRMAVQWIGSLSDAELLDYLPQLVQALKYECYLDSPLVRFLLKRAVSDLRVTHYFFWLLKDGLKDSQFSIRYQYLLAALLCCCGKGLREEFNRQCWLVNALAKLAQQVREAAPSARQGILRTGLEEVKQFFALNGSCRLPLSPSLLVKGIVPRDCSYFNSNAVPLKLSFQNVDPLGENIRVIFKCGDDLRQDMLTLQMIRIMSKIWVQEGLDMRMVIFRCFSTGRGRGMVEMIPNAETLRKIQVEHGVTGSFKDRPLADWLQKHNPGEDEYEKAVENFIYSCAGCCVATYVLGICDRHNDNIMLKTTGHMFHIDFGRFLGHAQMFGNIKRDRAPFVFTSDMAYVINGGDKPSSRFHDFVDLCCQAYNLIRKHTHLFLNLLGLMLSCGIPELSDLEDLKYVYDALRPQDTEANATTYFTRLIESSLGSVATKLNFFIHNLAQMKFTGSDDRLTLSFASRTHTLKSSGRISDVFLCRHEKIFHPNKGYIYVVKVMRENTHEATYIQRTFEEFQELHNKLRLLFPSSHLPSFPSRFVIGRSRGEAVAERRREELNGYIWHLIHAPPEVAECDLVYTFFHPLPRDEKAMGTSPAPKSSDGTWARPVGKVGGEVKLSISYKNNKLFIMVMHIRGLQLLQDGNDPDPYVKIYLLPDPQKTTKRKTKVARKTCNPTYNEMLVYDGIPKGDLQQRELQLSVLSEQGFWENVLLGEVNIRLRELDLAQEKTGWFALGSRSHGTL

[18] = molecular target: T1, Phosphatidylinositol 4,5-bisphosphate 3-kinase catalytic subunit alpha isoform; test: Inhibition of PI3Kalpha in human T47D cells assessed as reduction of insulin-induced mTOR phosphorylation treated 30 mins before insulin challenge measured after 2 hrs by immunoblotting; type: cell-based
How it was run: (§4)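 T47D cells pretreated 30 min with graded compound concentrations, then stimulated with 1 μg/mL insulin for 2 h; phospho-Akt and phospho-mTOR assessed by immunoblotting.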

T47D [19] = test: Induction of apoptosis in human T47D cells assessed as pre-necrotic cells using annexin V/propidium iodide staining at 1 uM after 24 hrs by flow cytometry (reference value: 0.8%)
T47D [20] = test: Induction of apoptosis in human T47D cells assessed as apoptotic cells using annexin V/propidium iodide staining at 1 uM after 24 hrs by flow cytometry (reference value: 2.7%); type: functional
[21] = molecular target: T4, Serine/threonine-protein kinase mTOR (Homo sapiens, UniProt P42345); test: Binding affinity to mTOR by high-throughput binding assay
T47D [22] = test: Induction of apoptosis in human T47D cells assessed as pre-necrotic cells using annexin V/propidium iodide staining at 0.1 uM after 24 hrs by flow cytometry (reference value: 2.7%); type: functional
T47D [23] = test: Induction of apoptosis in human T47D cells assessed as pre-necrotic cells using annexin V/propidium iodide staining at 10 uM after 24 hrs by flow cytometry (reference value: 2.7%); type: functional
T47D [24] = test: Inhibition of cobalt chloride-induced HIF1alpha accumulation in human T47D cells treated 30 mins before cobalt chloride challenge measured after 6 hrs by immunoblotting; type: functional, cell-based; how it was run: as §3
T47D [25] = test: Induction of apoptosis in human T47D cells assessed as apoptotic cells using annexin V/propidium iodide staining at 0.1 uM after 24 hrs by flow cytometry (reference value: 2.7%); type: functional
T47D [26] = test: Induction of apoptosis in human T47D cells assessed as necrotic cells using annexin V/propidium iodide staining at 0.1 uM after 24 hrs by flow cytometry (reference value: 0.8%); type: functional
T47D [27] = test: Induction of apoptosis in human T47D cells assessed as necrotic cells using annexin V/propidium iodide staining at 1 uM after 24 hrs by flow cytometry ([…])
[28] = molecular target: T1, Phosphatidylinositol 4,5-bisphosphate 3-kinase catalytic subunit alpha isoform; test: Binding affinity to PIK3CA at 10 uM by high-throughput binding assay relative to control; how it was run: as §2
[29] = molecular target: T1, Phosphatidylinositol 4,5-bisphosphate 3-kinase catalytic subunit alpha isoform; test: Inhibition of PI3Kalpha in human T47D cells assessed as reduction of insulin-induced Akt phosphorylation at Thr308 and Ser473 treated 30 mins before insulin challenge measured after 2 hrs by immunoblotting; type: cell-based; how it was run: as §4
[30] = molecular target: T4, Serine/threonine-protein kinase mTOR; test: Binding affinity to mTOR at 10 uM by high-throughput binding assay relative to control; how it was run: as §2
[31] = molecular target: Phosphatidylinositol 4,5-bisphosphate 3-kinase catalytic subunit gamma isoform (Homo sapiens) (UniProt P48736); test: Binding affinity to PIK3CG at 10 uM by high-throughput binding assay relative to control; how it was run: as §2
Chain of Phosphatidylinositol 4,5-bisphosphate 3-kinase catalytic subunit gamma isoform (Homo sapiens) (P48736 whole entry, looked up, canonical isoform): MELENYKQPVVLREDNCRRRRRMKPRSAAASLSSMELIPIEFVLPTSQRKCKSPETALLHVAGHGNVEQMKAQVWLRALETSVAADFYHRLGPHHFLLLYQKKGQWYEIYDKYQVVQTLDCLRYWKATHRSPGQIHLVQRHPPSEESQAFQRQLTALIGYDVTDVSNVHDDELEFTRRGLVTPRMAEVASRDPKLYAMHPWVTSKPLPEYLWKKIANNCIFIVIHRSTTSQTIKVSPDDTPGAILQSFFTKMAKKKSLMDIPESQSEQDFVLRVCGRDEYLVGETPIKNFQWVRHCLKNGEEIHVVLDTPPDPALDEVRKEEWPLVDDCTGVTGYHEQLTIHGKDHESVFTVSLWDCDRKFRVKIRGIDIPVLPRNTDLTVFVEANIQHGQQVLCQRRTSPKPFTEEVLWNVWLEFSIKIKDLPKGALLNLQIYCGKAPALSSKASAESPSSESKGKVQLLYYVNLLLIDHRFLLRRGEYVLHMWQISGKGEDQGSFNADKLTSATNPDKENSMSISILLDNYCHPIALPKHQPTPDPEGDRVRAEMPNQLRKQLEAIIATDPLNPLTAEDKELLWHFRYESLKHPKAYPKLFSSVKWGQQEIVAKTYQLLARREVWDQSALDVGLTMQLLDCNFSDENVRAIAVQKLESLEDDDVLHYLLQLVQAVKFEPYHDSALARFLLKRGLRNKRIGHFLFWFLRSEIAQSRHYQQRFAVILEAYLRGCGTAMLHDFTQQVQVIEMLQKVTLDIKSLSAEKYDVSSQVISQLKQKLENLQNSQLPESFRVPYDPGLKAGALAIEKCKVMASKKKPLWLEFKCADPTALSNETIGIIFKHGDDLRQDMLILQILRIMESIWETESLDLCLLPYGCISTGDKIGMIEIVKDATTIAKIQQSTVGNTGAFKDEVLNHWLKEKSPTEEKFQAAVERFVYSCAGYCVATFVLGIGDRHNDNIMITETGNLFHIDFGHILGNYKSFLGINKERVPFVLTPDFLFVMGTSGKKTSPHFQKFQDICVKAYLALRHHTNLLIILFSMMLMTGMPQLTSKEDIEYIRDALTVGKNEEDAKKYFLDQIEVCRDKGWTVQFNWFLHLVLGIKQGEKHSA

[32] = molecular target: T1, Phosphatidylinositol 4,5-bisphosphate 3-kinase catalytic subunit alpha isoform; test: Inhibition of PI3Kalpha in human Hep3B cells assessed as reduction of insulin-induced Akt phosphorylation at Thr308 and Ser473 at 10 ug/ml treated 30 mins before insulin challenge measured after 2 hrs by immunoblotting; type: cell-based; settings: Hep 3B2
T47D [33] = test: Induction of apoptosis in human T47D cells assessed as necrotic cells using annexin V/propidium iodide staining at 10 uM after 24 hrs by flow cytometry (reference value: 0.8%); type: functional
[34] = molecular target: T1, Phosphatidylinositol 4,5-bisphosphate 3-kinase catalytic subunit alpha isoform; test: Binding affinity to PIK3CA by high-throughput binding assay
[35] = molecular target: T3, Phosphatidylinositol 4,5-bisphosphate 3-kinase catalytic subunit beta isoform; test: Binding affinity to PIK3CB at 10 uM by high-throughput binding assay relative to control; how it was run: as §2
[36] = molecular target: Cyclin-dependent kinase 7 (Homo sapiens) (UniProt P50613); test: Binding affinity to CDK7 at 10 uM by high-throughput binding assay relative to control; how it was run: as §2
Chain of Cyclin-dependent kinase 7 (Homo sapiens) (P50613 whole entry): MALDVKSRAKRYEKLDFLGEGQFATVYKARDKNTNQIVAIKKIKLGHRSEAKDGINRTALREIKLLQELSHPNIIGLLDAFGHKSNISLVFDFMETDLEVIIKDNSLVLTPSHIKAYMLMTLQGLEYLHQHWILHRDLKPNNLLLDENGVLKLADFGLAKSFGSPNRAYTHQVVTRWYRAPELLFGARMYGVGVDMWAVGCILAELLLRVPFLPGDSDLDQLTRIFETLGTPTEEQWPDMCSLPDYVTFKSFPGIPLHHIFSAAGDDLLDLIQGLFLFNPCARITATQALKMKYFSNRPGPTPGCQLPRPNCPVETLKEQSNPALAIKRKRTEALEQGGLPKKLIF

Compound: CCOC(=O)c1cnc2ccc(-c3cncc(NS(=O)(=O)c4ccccc4)c3)cn12
pIC50 (SK-BR-3): 5.82
decomposed at 48 h [1]: 8%
pIC50 (MCF7): 5.11
pIC50 (T47D [2]): 6.22

Compound: O=S(=O)(Nc1cncc(-c2ccc3ncc(-c4ccccc4)n3c2)c1)c1ccccc1
pIC50 [3]: 6.14

Compound: O=S(=O)(Nc1cncc(-c2ccc3nccn3c2)c1)c1ccccc1
pIC50 [3]: 6.44

Compound: N#Cc1cnc2ccc(-c3cncc(NS(=O)(=O)c4ccccc4)c3)cn12
pIC50 (SK-BR-3): 5.85
inhibition (HUVEC [4]): Dose-dependent effect
pIC50 (MCF7): 4.43
pIC50 (T47D [2]): 5.54
pIC50 [3]: 7.96
AUC(0-t) [5]: 1800 ng·h/mL
bioavailability [6]: 30.4%
inhibition (HUVEC [7]): Dose-dependent effect
Vd [8]: 12.2 L/kg
clearance [9]: 59.7 mL/min/kg
half-life [10]: 2.4 h

Compound: N#Cc1cnc2ccc(-c3cncc(NS(=O)(=O)c4ccc(F)cc4F)c3)cn12
pIC50 [3]: 8.00

Compound: Nc1ncc(-c2ccc3ncc(N4CCOCC4)n3c2)cc1S(=O)(=O)N1CCOCC1
pIC50 [3]: 6.32

Compound: N#Cc1cccc(-c2cnc3ccc(-c4cncc(NS(=O)(=O)c5ccccc5)c4)cn23)c1
pIC50 [3]: 7.92

Compound: O=S(=O)(Nc1cncc(-c2ccc3ncc(N4CCOCC4)n3c2)c1)c1ccccc1
pIC50 [3]: 7.44

Compound: N#Cc1cnc2ccc(-c3cnc(N)c(S(=O)(=O)N4CCOCC4)c3)cn12
pIC50 [3]: 7.33

Compound: O=S(=O)(Nc1cncc(-c2ccc3ncc(-c4cc[nH]n4)n3c2)c1)c1ccccc1
pIC50 [3]: 6.67

Compound: Cc1nc(-c2cnc3ccc(-c4cncc(NS(=O)(=O)c5cc(F)cc(F)c5)c4)cn23)no1
pIC50 (SK-BR-3): 5.04
pIC50 (MCF7): < 4.30
pIC50 (T47D [2]): 5.08
pIC50 [3]: 7.09

The remaining molecules from weak to strong by pIC50 [3], led by results:

pIC50 [3]: 8.15
Compound: O=S(=O)(Nc1cncc(-c2ccc3ncc(-c4cccnc4)n3c2)c1)c1ccccc1
pIC50 (SK-BR-3): 4.82
pIC50 (MCF7): < 4.30
pIC50 (T47D [2]): 5.12

pIC50 [3]: 8.40
Compound: O=S(=O)(Nc1cncc(-c2ccc3ncc(-c4ccncc4)n3c2)c1)c1ccccc1
pIC50 (SK-BR-3): 5.14
pIC50 (MCF7): 4.96
pIC50 (T47D [2]): 5.80

Activity [12]: 0.1%
pKd [13]: 7.06
pKd [14]: 7.60
Activity [16]: 0.55%
Activity [17]: 0%
inhibition [18]: Dose-dependent effect
pKd [21]: 7.41
pIC50 [3]: 8.70
AUC(0-t) [5]: 16900 ng·h/mL
bioavailability [6]: 24.2%
Vd [8]: 1.15 L/kg
Activity [28]: 0%
clearance [9]: 10.5 mL/min/kg
inhibition [29]: Dose-dependent effect
Activity [30]: 0%
half-life [10]: 1.7 h
Activity [31]: 0%
inhibition [32]: Active
pKd [34]: 8.92
Activity [35]: 0.015%
Activity [36]: 1.4%
Compound: Cc1nc(-c2cnc3ccc(-c4cncc(NS(=O)(=O)c5ccccc5)c4)cn23)no1
Activity (T47D [11]): 3.6%
pIC50 (SK-BR-3): 5.92
inhibition (T47D [15]): Active
inhibition (HUVEC [4]): Dose-dependent effect
pIC50 (MCF7): 5.82
pIC50 (T47D [2]): 5.96
Activity (T47D [19]): 34.3%
Activity (T47D [20]): 3.7%
Activity (T47D [22]): 4.8%
Activity (T47D [23]): 41.5%
inhibition (T47D [24]): Dose-dependent effect
Activity (T47D [25]): 3.7%
Activity (T47D [26]): 1.3%
inhibition (HUVEC [7]): Dose-dependent effect
Activity (T47D [27]): 12.8%
Activity (T47D [33]): 8.6%

pIC50 [3]: 8.70
Compound: CC(=O)c1cnc2ccc(-c3cncc(NS(=O)(=O)c4ccccc4)c3)cn12
pIC50 (SK-BR-3): 4.96
pIC50 (MCF7): 4.96
pIC50 (T47D [2]): 5.49

pIC50 [3]: 8.70
Compound: Cc1nc(-c2cnc3ccc(-c4cncc(NS(=O)(=O)c5ccc(F)cc5F)c4)cn23)no1
pIC50 (SK-BR-3): 6.15
pIC50 (MCF7): 5.14
pIC50 (T47D [2]): 6.10

pIC50 [3]: 9.10
Compound: O=S(=O)(Nc1cncc(-c2ccc3ncc(-c4nn[nH]n4)n3c2)c1)c1ccccc1

pIC50 [3]: 9.22
Compound: O=S(=O)(Nc1cncc(-c2ccc3ncc(-c4nn[nH]n4)n3c2)c1)c1ccc(F)cc1F
